ChEMBL document CHEMBL1221334, “A class of novel carboline intercalators: Their synthesis, in vitro anti-proliferation, in vivo anti-tumor action, and 3D QSAR analysis” (Bioorg Med Chem, 2010)

Tested on: HepG2
Test: Cytotoxicity against human HepG2 cells […] by MTT assay
Format: functional, cell-based
Conditions: not given
Procedure, shortened: (§1)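 Cells (1 × 10⁴/ml) in RPMI-1640 were cultured 24 h at 37 °C in 5% CO₂. Medium was then renewed with compound (final 0.1–200 µM) and cells grown a further 48 h. MTT was added for 4 h, residues dissolved in DMSO and absorbance read. I% = (C − T)/C. IC50 is given as mean ± SD, n = 6.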

SMILES	IC50 [µM]
O=C(OCc1ccccc1)c1cc2c([nH]c3ccccc32)c(CCN[C@@H](Cc2c[nH]cn2)C(=O)OCc2ccccc2)n1	> 100
O=C(OCc1ccccc1)c1cc2c([nH]c3ccccc32)c(CCN[C@@H](CO)C(=O)OCc2ccccc2)n1	19.9
O=C(CC[C@H](NCCc1nc(C(=O)OCc2ccccc2)cc2c1[nH]c1ccccc12)C(=O)OCc1ccccc1)OCc1ccccc1	63.1
NC(=O)C[C@H](NCCc1nc(C(=O)OCc2ccccc2)cc2c1[nH]c1ccccc12)C(=O)OCc1ccccc1	> 100
O=C(OCc1ccccc1)c1cc2c([nH]c3ccccc32)c(CCN[C@@H](Cc2ccc(O)cc2)C(=O)OCc2ccccc2)n1	> 100
C[C@H](NCCc1nc(C(=O)OCc2ccccc2)cc2c1[nH]c1ccccc12)C(=O)OCc1ccccc1	> 100
O=C(NCCCC[C@H](NCCc1nc(C(=O)OCc2ccccc2)cc2c1[nH]c1ccccc12)C(=O)OCc1ccccc1)OCc1ccccc1	36.3
CC[C@H](C)[C@H](NCCc1nc(C(=O)OCc2ccccc2)cc2c1[nH]c1ccccc12)C(=O)OCc1ccccc1	> 100
CSCC[C@H](NCCc1nc(C(=O)OCc2ccccc2)cc2c1[nH]c1ccccc12)C(=O)OCc1ccccc1	18.7
Nc1ccn([C@@H]2O[C@H](CO)[C@@H](O)[C@@H]2O)c(=O)n1 [CYTARABINE]	0.2

Tested on: HeLa
Test: Cytotoxicity against human HeLa cells […] by MTT assay
Format: functional, cell-based
Conditions: not given
Procedure, shortened: as §1

SMILES	IC50 [µM]
O=C(OCc1ccccc1)c1cc2c([nH]c3ccccc32)c(CCN[C@@H](Cc2c[nH]cn2)C(=O)OCc2ccccc2)n1	63.6
O=C(OCc1ccccc1)c1cc2c([nH]c3ccccc32)c(CCN[C@@H](CO)C(=O)OCc2ccccc2)n1	20.3
O=C(CC[C@H](NCCc1nc(C(=O)OCc2ccccc2)cc2c1[nH]c1ccccc12)C(=O)OCc1ccccc1)OCc1ccccc1	54.9
NC(=O)C[C@H](NCCc1nc(C(=O)OCc2ccccc2)cc2c1[nH]c1ccccc12)C(=O)OCc1ccccc1	97.2
O=C(OCc1ccccc1)c1cc2c([nH]c3ccccc32)c(CCN[C@@H](Cc2ccc(O)cc2)C(=O)OCc2ccccc2)n1	16.7
C[C@H](NCCc1nc(C(=O)OCc2ccccc2)cc2c1[nH]c1ccccc12)C(=O)OCc1ccccc1	76.4
O=C(NCCCC[C@H](NCCc1nc(C(=O)OCc2ccccc2)cc2c1[nH]c1ccccc12)C(=O)OCc1ccccc1)OCc1ccccc1	33.9
CC[C@H](C)[C@H](NCCc1nc(C(=O)OCc2ccccc2)cc2c1[nH]c1ccccc12)C(=O)OCc1ccccc1	> 100
CSCC[C@H](NCCc1nc(C(=O)OCc2ccccc2)cc2c1[nH]c1ccccc12)C(=O)OCc1ccccc1	28.8

Tested on: Bel-7402
Test: Cytotoxicity against human Bel7402 cells […] by MTT assay
Format: functional, cell-based
Conditions: not given
Procedure, shortened: as §1

SMILES	IC50 [µM]
O=C(OCc1ccccc1)c1cc2c([nH]c3ccccc32)c(CCN[C@@H](Cc2c[nH]cn2)C(=O)OCc2ccccc2)n1	36.9
O=C(OCc1ccccc1)c1cc2c([nH]c3ccccc32)c(CCN[C@@H](CO)C(=O)OCc2ccccc2)n1	54.6
O=C(CC[C@H](NCCc1nc(C(=O)OCc2ccccc2)cc2c1[nH]c1ccccc12)C(=O)OCc1ccccc1)OCc1ccccc1	> 100
NC(=O)C[C@H](NCCc1nc(C(=O)OCc2ccccc2)cc2c1[nH]c1ccccc12)C(=O)OCc1ccccc1	> 100
O=C(OCc1ccccc1)c1cc2c([nH]c3ccccc32)c(CCN[C@@H](Cc2ccc(O)cc2)C(=O)OCc2ccccc2)n1	23.7
C[C@H](NCCc1nc(C(=O)OCc2ccccc2)cc2c1[nH]c1ccccc12)C(=O)OCc1ccccc1	100
O=C(NCCCC[C@H](NCCc1nc(C(=O)OCc2ccccc2)cc2c1[nH]c1ccccc12)C(=O)OCc1ccccc1)OCc1ccccc1	14.9
CC[C@H](C)[C@H](NCCc1nc(C(=O)OCc2ccccc2)cc2c1[nH]c1ccccc12)C(=O)OCc1ccccc1	> 100
CSCC[C@H](NCCc1nc(C(=O)OCc2ccccc2)cc2c1[nH]c1ccccc12)C(=O)OCc1ccccc1	25.8
Nc1ccn([C@@H]2O[C@H](CO)[C@@H](O)[C@@H]2O)c(=O)n1 [CYTARABINE]	34.2

Tested on: K562
Test: Cytotoxicity against human K562 cells […] by MTT assay
Format: functional, cell-based
Conditions: not given
Procedure, shortened: as §1

SMILES	IC50 [µM]
O=C(OCc1ccccc1)c1cc2c([nH]c3ccccc32)c(CCN[C@@H](Cc2c[nH]cn2)C(=O)OCc2ccccc2)n1	14.4
O=C(OCc1ccccc1)c1cc2c([nH]c3ccccc32)c(CCN[C@@H](CO)C(=O)OCc2ccccc2)n1	19.7
O=C(CC[C@H](NCCc1nc(C(=O)OCc2ccccc2)cc2c1[nH]c1ccccc12)C(=O)OCc1ccccc1)OCc1ccccc1	18.5
NC(=O)C[C@H](NCCc1nc(C(=O)OCc2ccccc2)cc2c1[nH]c1ccccc12)C(=O)OCc1ccccc1	63.6
O=C(OCc1ccccc1)c1cc2c([nH]c3ccccc32)c(CCN[C@@H](Cc2ccc(O)cc2)C(=O)OCc2ccccc2)n1	18.9
C[C@H](NCCc1nc(C(=O)OCc2ccccc2)cc2c1[nH]c1ccccc12)C(=O)OCc1ccccc1	48.2
O=C(NCCCC[C@H](NCCc1nc(C(=O)OCc2ccccc2)cc2c1[nH]c1ccccc12)C(=O)OCc1ccccc1)OCc1ccccc1	15.4
CC[C@H](C)[C@H](NCCc1nc(C(=O)OCc2ccccc2)cc2c1[nH]c1ccccc12)C(=O)OCc1ccccc1	> 100
CSCC[C@H](NCCc1nc(C(=O)OCc2ccccc2)cc2c1[nH]c1ccccc12)C(=O)OCc1ccccc1	13.5
Nc1ccn([C@@H]2O[C@H](CO)[C@@H](O)[C@@H]2O)c(=O)n1 [CYTARABINE]	33.5

Tested on: B16
Test: Cytotoxicity against mouse B16 cells […] by MTT assay
Format: functional, cell-based
Conditions: not given

SMILES	IC50 [µM]
O=C(OCc1ccccc1)c1cc2c([nH]c3ccccc32)c(CCN[C@@H](Cc2c[nH]cn2)C(=O)OCc2ccccc2)n1	60
O=C(OCc1ccccc1)c1cc2c([nH]c3ccccc32)c(CCN[C@@H](CO)C(=O)OCc2ccccc2)n1	60.3
O=C(CC[C@H](NCCc1nc(C(=O)OCc2ccccc2)cc2c1[nH]c1ccccc12)C(=O)OCc1ccccc1)OCc1ccccc1	66.4
NC(=O)C[C@H](NCCc1nc(C(=O)OCc2ccccc2)cc2c1[nH]c1ccccc12)C(=O)OCc1ccccc1	17.1
O=C(OCc1ccccc1)c1cc2c([nH]c3ccccc32)c(CCN[C@@H](Cc2ccc(O)cc2)C(=O)OCc2ccccc2)n1	24.5
C[C@H](NCCc1nc(C(=O)OCc2ccccc2)cc2c1[nH]c1ccccc12)C(=O)OCc1ccccc1	20.5
O=C(NCCCC[C@H](NCCc1nc(C(=O)OCc2ccccc2)cc2c1[nH]c1ccccc12)C(=O)OCc1ccccc1)OCc1ccccc1	49.4
CC[C@H](C)[C@H](NCCc1nc(C(=O)OCc2ccccc2)cc2c1[nH]c1ccccc12)C(=O)OCc1ccccc1	19.2
CSCC[C@H](NCCc1nc(C(=O)OCc2ccccc2)cc2c1[nH]c1ccccc12)C(=O)OCc1ccccc1	61.1

Tested on: CCRF S-180
Test: Antitumor activity against mouse S180 cells transplanted in ICR mouse assessed as inhibition of tumor weight at 8.9 umol/kg, ip
Format: functional
Conditions: CCRF S-180, ip
Procedure, shortened: (§2)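 S180 ascites cells, serially passaged weekly in mice, were implanted subcutaneously (1 × 10⁷ viable cells in NS) in the right axilla of male ICR mice aged 10–12 weeks. After 24 h, mice were randomized (10/group) and dosed ip daily with 8.9 µmol/kg in 0.2 ml NS for 7 days. Tumours were weighed 24 h after the last dose. Inhibition = [1 − Tw/Cw] × 100.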

SMILES	inhibition in vivo at 8.9 µmol/kg [%]
O=C(OCc1ccccc1)c1cc2c([nH]c3ccccc32)c(CCN[C@@H](Cc2c[nH]cn2)C(=O)OCc2ccccc2)n1	35.4
O=C(OCc1ccccc1)c1cc2c([nH]c3ccccc32)c(CCN[C@@H](CO)C(=O)OCc2ccccc2)n1	36.7
O=C(CC[C@H](NCCc1nc(C(=O)OCc2ccccc2)cc2c1[nH]c1ccccc12)C(=O)OCc1ccccc1)OCc1ccccc1	29.4
NC(=O)C[C@H](NCCc1nc(C(=O)OCc2ccccc2)cc2c1[nH]c1ccccc12)C(=O)OCc1ccccc1	14
O=C(OCc1ccccc1)c1cc2c([nH]c3ccccc32)c(CCN[C@@H](Cc2ccc(O)cc2)C(=O)OCc2ccccc2)n1	31.7
C[C@H](NCCc1nc(C(=O)OCc2ccccc2)cc2c1[nH]c1ccccc12)C(=O)OCc1ccccc1	22
O=C(NCCCC[C@H](NCCc1nc(C(=O)OCc2ccccc2)cc2c1[nH]c1ccccc12)C(=O)OCc1ccccc1)OCc1ccccc1	28.9
CC[C@H](C)[C@H](NCCc1nc(C(=O)OCc2ccccc2)cc2c1[nH]c1ccccc12)C(=O)OCc1ccccc1	33.9
CSCC[C@H](NCCc1nc(C(=O)OCc2ccccc2)cc2c1[nH]c1ccccc12)C(=O)OCc1ccccc1	15.3
Nc1ccn([C@@H]2O[C@H](CO)[C@@H](O)[C@@H]2O)c(=O)n1 [CYTARABINE]	24.3

Tested on: CCRF S-180
Test: Antitumor activity against mouse S180 cells transplanted in ICR mouse assessed as inhibition of tumor weight at 89 umol/kg, ip
Format: functional
Conditions: CCRF S-180, ip

SMILES	inhibition in vivo at 89 µmol/kg [%]
O=C(OCc1ccccc1)c1cc2c([nH]c3ccccc32)c(CCN[C@@H](Cc2c[nH]cn2)C(=O)OCc2ccccc2)n1	60.7
Nc1ccn([C@@H]2O[C@H](CO)[C@@H](O)[C@@H]2O)c(=O)n1 [CYTARABINE]	54.8

Tested on: CCRF S-180
Test: Antitumor activity against mouse S180 cells transplanted in ICR mouse assessed as inhibition of tumor weight at 0.89 umol/kg, ip
Format: functional
Conditions: CCRF S-180, ip

SMILES	inhibition in vivo at 0.89 µmol/kg [%]
O=C(OCc1ccccc1)c1cc2c([nH]c3ccccc32)c(CCN[C@@H](Cc2c[nH]cn2)C(=O)OCc2ccccc2)n1	6.3
Nc1ccn([C@@H]2O[C@H](CO)[C@@H](O)[C@@H]2O)c(=O)n1 [CYTARABINE]	6.8

Tested on: CCRF S-180
Test: Antitumor activity against mouse S180 cells transplanted in ICR mouse assessed as inhibition of tumor weight
Format: functional, cell-based
Conditions: not given
Procedure, shortened: as §2

SMILES	Activity
O=C(OCc1ccccc1)c1cc2c([nH]c3ccccc32)c(CCN[C@@H](Cc2c[nH]cn2)C(=O)OCc2ccccc2)n1	Dose-dependent effect
